The record followed here is ChEMBL document CHEMBL3585317, “Structures and Biological Evaluations of Agelasines Isolated from the Okinawan Marine Sponge Agelas nakamurai” (J Nat Prod, 2015).

Assay [1] has as its system Mycolicibacterium smegmatis. Description: Antimycobacterial activity against Mycobacterium smegmatis NBRC 3207 assessed as inhibition zone at 10 ug/disc after 2 days incubation by paper disc method. The settings on record: for zone of inhibition at 10 µg/disc: NBRC 3207, 48 h, read-out: IZ. The class given is functional. In a few lines: (§1)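 Disc diffusion: strain grown in Middlebrook 7H9 broth (0.05% polysorbate 80, 0.5% glycerol, 10% OADC) 2 days at 37 °C, adjusted to 1.0 × 10^6 CFU/mL, spread on same medium with 1.5% agar. Sample in CH3OH dried onto 6 mm filter disc, placed on plate, 2 days at 37 °C. Controls: streptomycin sulfate 5 μg/disc, CH3OH.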

Assay [2] concerns Mycolicibacterium smegmatis. Kind of assay: Antimycobacterial activity against Mycobacterium smegmatis NBRC 3207 assessed as inhibition zone at 20 ug/disc after 2 days incubation by paper disc method. The class given is functional. The settings on record: NBRC 3207, 48 h, read-out: IZ. Put shortly: as §1
In assay [3] the target is T1, Tyrosine-protein phosphatase non-receptor type 1 (Homo sapiens, UniProt P18031).
T1 sequence (P18031 whole entry): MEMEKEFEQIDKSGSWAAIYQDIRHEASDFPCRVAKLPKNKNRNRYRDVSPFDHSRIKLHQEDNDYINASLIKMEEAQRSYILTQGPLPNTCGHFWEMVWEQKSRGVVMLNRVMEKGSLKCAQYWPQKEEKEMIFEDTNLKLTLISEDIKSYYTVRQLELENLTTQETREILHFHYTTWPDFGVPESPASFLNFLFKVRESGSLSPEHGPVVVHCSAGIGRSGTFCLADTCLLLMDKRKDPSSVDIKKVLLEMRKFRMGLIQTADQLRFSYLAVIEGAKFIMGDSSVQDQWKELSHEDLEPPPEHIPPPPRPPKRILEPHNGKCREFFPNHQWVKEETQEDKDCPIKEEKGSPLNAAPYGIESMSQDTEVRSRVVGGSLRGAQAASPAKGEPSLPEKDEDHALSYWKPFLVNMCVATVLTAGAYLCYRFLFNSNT
Description: Inhibition of human recombinant PTP1B using pNPP as substrate assessed as rate of hydrolysis incubated for 10 mins prior to substrate addition measured after 30 mins by microplate reader analysis.

A short description of assay [4]: Cytotoxicity against human HuH7 cells after 72 hrs by WST1 assay. The class given is functional, cell-based. The settings on record: Huh-7, 72 h. Put shortly:
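1 × 10^4 cells/well seeded, cultured overnight, then exposed to compound 72 h; vehicle control 0.1% EtOH. WST-1 reagent (0.5 mM WST-1, 0.02 mM 1-methoxy-5-methylphenazinium methylsulfate) added, 60 min at 37 °C. Viability = treated/control absorbance × 100%.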

A short description of assay [5]: Cytotoxicity against human EJ1 cells after 72 hrs by WST1 assay. The assay is classed as functional, cell-based. The settings on record: EJ1, 72 h. Put shortly: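 1 × 10^4 cells/well seeded, cultured overnight, then exposed to compound 72 h; vehicle control 0.1% EtOH. WST-1 reagent (0.5 mM WST-1, 0.02 mM 1-methoxy-5-methylphenazinium methylsulfate) added, 60 min at 37 °C. Absorbance 438 nm (reference 620 nm). Viability = treated/control absorbance × 100%.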

Where a name gives a salt, the structure may show the parent alone. Calls of active or inactive are those of the source. The rule behind the calls is not given here. Bounds are passed on as bounds.

As to `CC1=CCC[C@H]2[C@](C)(CC/C(C)=C/Cn3c[n+](C)c4ncnc(N)c43)[C@@H](C)CC[C@@]12C` [AGELASINE A], the zone of inhibition at 10 µg/disc in assay [1] came to 12 mm. Moreover, the zone of inhibition at 20 µg/disc in assay [2] came out at 14 mm. Moreover, the IC50 in assay [3] was more than 24 µM; in assay [4], more than 50 µM; in assay [5] it was 42 µM.

As for `CC1=CCC[C@H](C)[C@@]1(C)CCC(C)(O)CCC/C(C)=C/C[n+]1cn(C)c2ncnc(N)c21` (stereo partly specified), the zone of inhibition at 20 µg/disc in assay [2] is 10 mm. For the same compound, the concentration for half-maximal inhibition (IC50) in assay [3] was more than 23 µM; in assay [4] it was more than 50 µM; in assay [5] it was more than 50 µM.

Turning to `CN[C@@H]1[C@H](O[C@H]2[C@H](O[C@H]3[C@H](O)[C@@H](O)[C@H](N=C(N)N)[C@@H](O)[C@@H]3N=C(N)N)O[C@@H](C)[C@]2(O)C=O)O[C@@H](CO)[C@H](O)[C@H]1O` [STREPTOMYCIN SULFATE], the zone of inhibition at 10 µg/disc in assay [1] is 30 mm.

Take `CC1=CC(=O)C[C@@H]2[C@@](C)(CC/C(C)=C/C[n+]3cn(C)c4ncnc(N)c43)[C@H](C)CC[C@@]12C`: the IC50 is more than 23 µM in assay [3], more than 50 µM in assay [4] and more than 50 µM in assay [5].

Take `C=C1CC[C@@H]2C(C)(C)CCC[C@@]2(C)[C@@H]1CC/C(C)=C/Cn1c[n+](C)c2ncnc(N)c21` [AGELASINE D]: the zone of inhibition at 10 µg/disc in assay [1] is 14 mm. Further, in assay [2], the zone of inhibition at 20 µg/disc was 18 mm. Besides, the IC50 is more than 24 µM in assay [3], 36 µM in assay [4] and 19 µM in assay [5].

For the compound `CC1=CC(=O)C[C@H]2[C@](C)(CC/C(C)=C/C[n+]3cn(C)c4ncnc(N)c43)[C@@H](C)CC[C@@]12C`, the “growth inhibition (GI)” value in assay [1] was “inactive”. The figures for the IC50 in assay [3], in assay [4] and in assay [5] were more than 23 µM, more than 50 µM and more than 50 µM, respectively.

`CC1=CC(=O)C[C@H](C)[C@@]1(C)CC/C(C)=C/CC/C(C)=C/C[n+]1cn(C)c2ncnc(N)c21`: the values for the IC50 in assay [3], in assay [4] and in assay [5] were more than 23 µM, more than 50 µM and more than 50 µM, respectively.

`CC1=CCC[C@@H]2[C@@](C)(CC/C(C)=C/Cn3c[n+](C)c4ncnc(N)c43)[C@H](C)CC[C@@]12C` [AGELASINE B]: in assay [1], the zone of inhibition at 10 µg/disc was 12 mm. For the same compound, the zone of inhibition at 20 µg/disc in assay [2] turned out to be 15 mm. Moreover, the IC50 was more than 24 µM in assay [3], 22 µM in assay [4] and 19 µM in assay [5].

Turning to `C/C(=C\Cn1c[n+](C)c2ncnc(N)c21)CC[C@]1(C)[C@@H](C)CC[C@@]2(C)C(COC(=O)c3cc(Br)c[nH]3)=CCC[C@@H]12`, the zone of inhibition at 10 µg/disc in assay [1] stood at 10 mm. For the same compound, the zone of inhibition at 20 µg/disc in assay [2] came out at 12 mm. In addition, the IC50 in assay [3] is 15 µM; in assay [4], 26 µM; in assay [5], 18 µM.

As to `CC1=CCC[C@H](C)[C@@]1(C)CC/C(C)=C/CC/C(C)=C/Cn1c[n+](C)c2ncnc(N)c21` [AGELINE A], in assay [1], the zone of inhibition at 10 µg/disc came out at 14 mm. Also, in assay [2], the zone of inhibition at 20 µg/disc is 20 mm. Also, the values for the IC50 in assay [3], in assay [4] and in assay [5] were more than 24 µM, 24 µM and 16 µM, respectively.

With `COc1cccc2c1C(=O)c1c(O)c3c(c(O)c1C2=O)C[C@@](O)(C(=O)CO)C[C@@H]3O[C@H]1C[C@H](N)[C@H](O)[C@H](C)O1` [DOXORUBICIN], inhibition in assay [5] was half-maximal at 0.023 µM (IC50).

As for `C/C(=C\Cn1c[n+](C)c2ncnc(N)c21)CC[C@]1(C)[C@@H](C)CC[C@@]2(C)C(COC(=O)c3ccc[nH]3)=CCC[C@@H]12` [AGELINE B], the zone of inhibition at 10 µg/disc in assay [1] turned out to be 9 mm. For the same compound, the zone of inhibition at 20 µg/disc in assay [2] was 12 mm. Moreover, the results for the IC50 in assay [3], in assay [4] and in assay [5] were more than 19 µM, more than 50 µM and more than 50 µM, respectively.

With `C=C1CCCC(C)(C)[C@H]1CC/C(C)=C/CC/C(C)=C/C[n+]1cn(C)c2ncnc(N)c21`, the zone of inhibition at 10 µg/disc in assay [1] worked out at 10 mm. Besides, in assay [2], the zone of inhibition at 20 µg/disc amounted to 14 mm. The IC50 is more than 24 µM in assay [3], more than 50 µM in assay [4] and more than 50 µM in assay [5].
